Columns and labels:
[1] = test system: mouse bone-marrow-derived macrophages (BMDMs); assay: IL-10 production in activated BMDMs; assay type: cell-based; conditions: BMDMs activated with zymosan A or R848
Summary of the method: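 Bone-marrow macrophages from C57BL/6 mice, treated 24 h with test compound or DMSO (0.5%), then stimulated 18 h with R848 (2 μg/mL) or zymosan A (4 μg/mL). IL-10 measured in culture medium.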

[2] = test system: human, monocyte-derived DCs; assay: IL-10 production in R848-stimulated human DCs; assay type: cell-based; conditions: human DCs from two independent donors, R848 stimulation
Summary of the method: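 CD14+ monocytes enriched from healthy-donor buffy coats and cultured to DCs. On day 7, cells scraped and plated at 30,000/well, treated with a concentration series of test compound or DMSO (0.5%), then stimulated 18 h with R848 (2 μg/mL). Medium stored at −80 °C before IL-10 detection. n = 3 biological replicates per donor; two independent experiments.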

[3] = test system: bone-marrow-derived dendritic cells (BMDCs); assay: IL-10 release, cytokines and viability in zymosan A-stimulated BMDCs; assay type: cell-based, mouse
Il10 mRNA = Il10 mRNA levels after R848 stimulation; assay type: cell-based, mouse; conditions: pretreatment, then R848 / microbial stimulation
STAT1–STAT2 = assay: TF-seq pathway reporter assay in BMDMs, STAT1–STAT2; assay type: cell-based, mouse; conditions: ~2 h after stimulation
PI3KC2A = PI3KC2A (Homo sapiens, UniProt O00443); assay: Kinase profiling, PI3KC2A; assay type: binding; conditions: both kinase profiling formats
Summary of the method: (§1)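 Test compound screened at 1 μM against 414 kinases (LanthaScreen Eu binding, Adapta or Z-LYTE), scored as percent probe displacement or residual activity versus DMSO (0.5%). Also screened at 10 μM against 395 kinases by KINOMEscan active-site competitive binding, scored as percent displacement of a catalytic-site probe versus DMSO (0.5%).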

STAT1 = STAT1 phosphorylation in IFNγ-stimulated BMDCs; assay type: cell-based, mouse; conditions: BMDCs pre-incubated with compound
Summary of the method: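 BMDCs pre-incubated with test compound, then stimulated with recombinant murine IFNγ. Cells lysed in Tris pH 7.4 buffer with phosphatase and protease inhibitors, 1% Triton X-100 and 0.2% SDS; lysate clarified at 14,000 × g. 10–20 μg protein run on SDS–PAGE and blotted to PVDF. Probed for total STAT1 and p-STAT1 Tyr701 (1/1,000), β-actin; chemiluminescent detection.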

[4] = molecular target: recombinant cyclin C–CDK19 (Homo sapiens, UniProt Q9BWU1); assay: CDK19 radiometric filter-binding kinase activity assay; assay type: biochemical; conditions: read-out: inhibition of kinase activity of cyclin C–CDK19, IC50
Summary of the method: (§2)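 Purified recombinant cyclin C–CDK8 or cyclin C–CDK19 incubated with a dilution series of test compound. Activity measured by radiometric filter binding as [γ-32P] transfer from ATP to recombinant RBER-IRStide substrate, relative to DMSO (1%) control. IC50 estimated by 4-parameter nonlinear regression.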

[5] = molecular target: T1, recombinant cyclin C–CDK8 (Homo sapiens, UniProt P49336); assay: CDK8 radiometric filter-binding kinase activity assay; assay type: biochemical; conditions: read-out: inhibition of kinase activity of cyclin C–CDK8, IC50
Summary of the method: as §2

[6] = molecular target: human cyclin C–CDK8 complex (Homo sapiens, UniProt P49336); assay: Cyclin C-CDK8 LanthaScreen binding assay; conditions: read-out: binding to cyclin C–CDK8, half-maximal inhibitory concentration (IC50)
Summary of the method: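 Human cyclin C–CDK8 complex in a LanthaScreen binding format. Binding expressed as percent displacement of a dye-labelled probe from the CDK8 kinase domain.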

PI3KCG = PI3KCG (Homo sapiens, UniProt P48736); assay: Kinase profiling, PI3KCG; assay type: binding; conditions: both kinase profiling formats
Summary of the method: as §1

NF-κB = assay: TF-seq pathway reporter assay in BMDMs, NF-κB; assay type: cell-based, mouse; conditions: all stimuli tested
Summary of the method: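 Bone-marrow macrophages grown in DMEM with 30% FBS and 10% L929-conditioned medium, transduced on day 4 with a pooled lentiviral sequencing-based reporter library, then frozen and thawed. Cells plated at 100,000/well and pretreated 24 h at 37 °C with test compound (0.1 or 5 μM) or DMSO (0.5%). Stimulated up to 3 h with a ten-ligand panel or Sendai virus (MOI 10). Reporter transcripts counted as unique tagged molecules by sequencing.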

[7] = test system: bone-marrow-derived dendritic cells (BMDCs); assay: Cytokine production in R848-stimulated BMDCs; assay type: cell-based, mouse; conditions: for IL-10 upregulation in Ccnc Δ/Δ BMDCs: BMDCs lacking cyclin C; for IL-10 upregulation in Ccnc Δ/Δ BMDCs / IL-10 upregulation in Ccnc f/f BMDCs: R848; for IL-10 production: BMDCs, R848 stimulation; for IL-10 upregulation in Ccnc f/f BMDCs: control BMDCs
Summary of the method: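 BMDCs from C57BL/6 bone marrow, pretreated 24 h with test compound or DMSO (0.5%), then given R848 (2 μg/mL) or zymosan A (4 μg/mL) for 18 h; some sets co-treated with T-5224 (100 μM). Cyclin C-deleted cells came from Ccnc f/f × Mx1-Cre mice given poly(I:C) 2.5 μg g−1 i.p. every other day for 3 d, with bone marrow taken 10 d later and deletion confirmed by PCR. Clarified medium assayed by cytometric bead array. n = 3–4 biological replicates; EC50 by 4-parameter regression.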

c-Jun = c-Jun phosphorylation in R848-activated BMDCs; assay type: cell-based, mouse; conditions: dCA pretreatment (100 nM; 18 h)
Summary of the method: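 BMDCs pretreated with test compound, then activated with R848 for a time course. Lysates (10–20 μg protein) separated by SDS–PAGE, transferred to PVDF and immunoblotted for phospho-c-Jun Ser243 (1/1000) with chemiluminescent detection. Two independent experiments.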

[8] = molecular target: T1, recombinant cyclin C–CDK8; assay: CDK8–c-Jun in vitro kinase reaction; assay type: biochemical; conditions: in vitro kinase reaction with recombinant c-Jun
Summary of the method: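 60 ng recombinant cyclin C–CDK8 and 60 ng recombinant human c-Jun pre-incubated 15 min with a dilution series of test compound. Reaction started with 20 μM ATP and run 30 min at 30 °C in 60 mM HEPES pH 7.5, 3 mM MgCl2, 3 mM MnCl2, 1.2 mM DTT, then EDTA-quenched. Read by SDS–PAGE and immunoblot for phospho-c-Jun Ser243; two independent experiments.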

T1 sequence (P49336 whole entry): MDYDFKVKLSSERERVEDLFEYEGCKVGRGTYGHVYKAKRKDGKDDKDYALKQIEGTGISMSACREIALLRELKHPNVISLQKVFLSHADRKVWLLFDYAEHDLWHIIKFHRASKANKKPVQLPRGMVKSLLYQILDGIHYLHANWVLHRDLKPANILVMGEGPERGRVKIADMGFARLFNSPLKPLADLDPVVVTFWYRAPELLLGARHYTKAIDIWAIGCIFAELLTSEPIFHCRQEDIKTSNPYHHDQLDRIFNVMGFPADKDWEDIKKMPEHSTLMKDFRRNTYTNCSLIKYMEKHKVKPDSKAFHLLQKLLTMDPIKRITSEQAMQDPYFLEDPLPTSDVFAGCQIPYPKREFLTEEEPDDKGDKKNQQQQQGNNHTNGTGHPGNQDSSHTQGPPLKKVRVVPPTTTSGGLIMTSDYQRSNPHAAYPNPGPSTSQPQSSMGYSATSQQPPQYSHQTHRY
T1 sequence (P24863 whole entry partner): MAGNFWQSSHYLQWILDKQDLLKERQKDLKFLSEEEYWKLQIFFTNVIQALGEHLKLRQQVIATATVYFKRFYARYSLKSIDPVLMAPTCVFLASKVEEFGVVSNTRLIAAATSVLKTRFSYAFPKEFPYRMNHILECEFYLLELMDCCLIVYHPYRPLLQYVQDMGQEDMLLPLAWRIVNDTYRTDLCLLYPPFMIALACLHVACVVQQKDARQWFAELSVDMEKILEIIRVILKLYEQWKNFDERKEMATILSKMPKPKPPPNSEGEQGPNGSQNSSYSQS
Chain of PI3KC2A (O00443 whole entry): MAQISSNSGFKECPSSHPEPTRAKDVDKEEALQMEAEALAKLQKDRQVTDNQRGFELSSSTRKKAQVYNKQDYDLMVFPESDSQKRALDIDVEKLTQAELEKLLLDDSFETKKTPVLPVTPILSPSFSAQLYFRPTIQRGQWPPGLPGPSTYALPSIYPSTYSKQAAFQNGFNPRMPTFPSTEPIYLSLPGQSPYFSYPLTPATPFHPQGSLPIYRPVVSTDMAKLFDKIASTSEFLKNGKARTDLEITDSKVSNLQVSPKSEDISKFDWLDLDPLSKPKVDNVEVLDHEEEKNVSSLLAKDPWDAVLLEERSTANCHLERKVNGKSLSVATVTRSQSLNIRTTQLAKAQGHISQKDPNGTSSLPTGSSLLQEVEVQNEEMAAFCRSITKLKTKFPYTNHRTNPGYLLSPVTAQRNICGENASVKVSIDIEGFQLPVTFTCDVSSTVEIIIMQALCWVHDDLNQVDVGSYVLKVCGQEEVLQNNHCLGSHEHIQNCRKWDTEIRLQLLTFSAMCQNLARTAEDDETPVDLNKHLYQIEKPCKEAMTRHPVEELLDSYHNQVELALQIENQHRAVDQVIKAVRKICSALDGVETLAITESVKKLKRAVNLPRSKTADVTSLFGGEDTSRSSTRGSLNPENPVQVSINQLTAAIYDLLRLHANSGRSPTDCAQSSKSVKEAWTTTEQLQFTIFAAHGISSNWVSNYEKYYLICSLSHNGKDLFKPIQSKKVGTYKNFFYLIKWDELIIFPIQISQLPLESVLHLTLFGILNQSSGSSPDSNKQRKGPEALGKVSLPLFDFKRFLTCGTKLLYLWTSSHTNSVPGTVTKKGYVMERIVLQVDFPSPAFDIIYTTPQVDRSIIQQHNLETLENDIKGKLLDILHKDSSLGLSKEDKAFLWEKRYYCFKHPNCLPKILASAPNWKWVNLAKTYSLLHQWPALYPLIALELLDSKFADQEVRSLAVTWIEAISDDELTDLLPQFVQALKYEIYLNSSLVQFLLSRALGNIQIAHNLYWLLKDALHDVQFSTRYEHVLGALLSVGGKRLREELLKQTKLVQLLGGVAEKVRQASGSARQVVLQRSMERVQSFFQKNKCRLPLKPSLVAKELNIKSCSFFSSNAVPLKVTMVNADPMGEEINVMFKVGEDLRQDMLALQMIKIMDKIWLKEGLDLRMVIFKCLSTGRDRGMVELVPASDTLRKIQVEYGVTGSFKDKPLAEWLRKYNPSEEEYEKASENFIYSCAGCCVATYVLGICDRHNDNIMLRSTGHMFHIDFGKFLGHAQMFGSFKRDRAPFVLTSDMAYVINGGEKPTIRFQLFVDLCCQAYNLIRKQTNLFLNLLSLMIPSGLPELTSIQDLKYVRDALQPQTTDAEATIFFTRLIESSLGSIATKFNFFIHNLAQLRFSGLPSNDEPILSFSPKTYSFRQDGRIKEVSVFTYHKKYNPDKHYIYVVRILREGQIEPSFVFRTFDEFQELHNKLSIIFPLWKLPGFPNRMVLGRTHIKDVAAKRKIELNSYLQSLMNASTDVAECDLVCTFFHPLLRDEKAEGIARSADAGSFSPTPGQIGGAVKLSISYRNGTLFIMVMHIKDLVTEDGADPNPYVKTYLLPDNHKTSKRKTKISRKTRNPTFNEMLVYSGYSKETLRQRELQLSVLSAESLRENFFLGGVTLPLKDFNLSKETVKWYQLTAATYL
Chain of recombinant cyclin C–CDK19 (Q9BWU1 whole entry): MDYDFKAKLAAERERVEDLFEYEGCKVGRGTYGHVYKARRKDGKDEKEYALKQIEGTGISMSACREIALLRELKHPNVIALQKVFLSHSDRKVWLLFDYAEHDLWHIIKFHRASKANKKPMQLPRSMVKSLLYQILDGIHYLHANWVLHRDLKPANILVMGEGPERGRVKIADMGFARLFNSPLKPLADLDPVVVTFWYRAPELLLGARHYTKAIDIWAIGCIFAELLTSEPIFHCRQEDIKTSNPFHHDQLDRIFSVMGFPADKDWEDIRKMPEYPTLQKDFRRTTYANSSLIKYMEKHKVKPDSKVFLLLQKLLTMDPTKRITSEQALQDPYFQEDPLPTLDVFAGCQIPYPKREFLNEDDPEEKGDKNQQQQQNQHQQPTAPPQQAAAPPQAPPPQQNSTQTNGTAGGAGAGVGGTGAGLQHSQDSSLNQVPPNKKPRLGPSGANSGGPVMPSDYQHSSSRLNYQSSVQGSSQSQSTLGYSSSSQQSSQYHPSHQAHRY
Chain of recombinant cyclin C–CDK19 (P24863 whole entry partner): as the sequence (P24863 whole entry partner) above
Chain of human cyclin C–CDK8 complex (P49336 whole entry, the tested form may be a part): as the sequence (P49336 whole entry) above
Chain of human cyclin C–CDK8 complex (P24863 whole entry partner, the tested form may be a part): as the sequence (P24863 whole entry partner) above
Chain of PI3KCG (P48736 whole entry): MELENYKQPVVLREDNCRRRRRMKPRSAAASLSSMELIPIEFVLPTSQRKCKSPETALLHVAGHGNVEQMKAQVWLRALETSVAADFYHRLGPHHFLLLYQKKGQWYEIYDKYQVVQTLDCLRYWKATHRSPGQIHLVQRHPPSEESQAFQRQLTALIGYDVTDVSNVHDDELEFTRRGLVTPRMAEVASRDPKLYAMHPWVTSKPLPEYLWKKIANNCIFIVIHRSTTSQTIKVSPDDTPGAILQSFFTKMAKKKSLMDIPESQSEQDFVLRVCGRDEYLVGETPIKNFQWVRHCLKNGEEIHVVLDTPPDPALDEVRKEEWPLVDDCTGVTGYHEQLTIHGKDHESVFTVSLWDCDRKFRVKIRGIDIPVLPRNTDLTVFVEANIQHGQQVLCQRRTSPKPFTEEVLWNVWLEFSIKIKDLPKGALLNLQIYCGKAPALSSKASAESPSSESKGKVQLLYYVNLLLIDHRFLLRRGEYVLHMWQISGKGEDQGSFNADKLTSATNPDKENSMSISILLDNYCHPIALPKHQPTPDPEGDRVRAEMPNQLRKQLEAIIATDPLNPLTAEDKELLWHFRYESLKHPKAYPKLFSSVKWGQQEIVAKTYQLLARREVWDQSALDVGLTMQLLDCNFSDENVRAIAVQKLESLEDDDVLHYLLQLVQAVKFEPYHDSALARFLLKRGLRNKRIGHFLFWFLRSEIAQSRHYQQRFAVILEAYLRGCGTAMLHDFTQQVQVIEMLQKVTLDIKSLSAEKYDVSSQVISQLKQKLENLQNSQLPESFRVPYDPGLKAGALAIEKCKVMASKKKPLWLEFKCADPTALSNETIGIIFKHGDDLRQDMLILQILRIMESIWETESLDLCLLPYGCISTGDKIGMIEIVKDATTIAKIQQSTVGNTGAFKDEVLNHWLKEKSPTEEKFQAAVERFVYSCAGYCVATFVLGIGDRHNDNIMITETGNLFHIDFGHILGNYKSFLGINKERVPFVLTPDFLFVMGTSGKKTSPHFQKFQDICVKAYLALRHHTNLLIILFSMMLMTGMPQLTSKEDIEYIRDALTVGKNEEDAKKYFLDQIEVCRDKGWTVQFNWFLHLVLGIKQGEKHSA

| SMILES | IL-10 production [2] | Il10 mRNA levels (Il10 mRNA) | STAT1–STAT2 reporter activity (STAT1–STAT2) | NF-κB reporter activation (NF-κB) | IL-10 upregulation in Ccnc Δ/Δ BMDCs [7] | IL-10 production [7] | IL-10 upregulation in Ccnc f/f BMDCs [7] | further results |
| --- | --- | --- | --- | --- | --- | --- | --- | --- |
| CC1CCc2nc(N)c(C#N)c(-c3cccnc3)c2C1 (stereo not drawn) [BRD6989] | upregulated IL-10 | sustained increase beginning at 4 h and extending to 24 h | suppressed induction of STAT1–STAT2 activity | suppressed NF-κB activation | failed to upregulate IL-10 | greater fold-increase in IL-10 production | remained intact | IL-10 production [1]: increased IL-10 production; cell viability ([3]; 48 h pretreatment, zymosan A 18 h): modestly reducing cell viability; production of IL-1β ([3]; zymosan A): largely unchanged; production of IL-12p40 ([3]; zymosan A): largely unchanged; production of TNFα ([3]; zymosan A): largely unchanged; zymosan A–induced release of IL-6 ([3]; zymosan A): suppressed; kinase profiling hit, PI3KC2A (PI3KC2A): secondary targets; IFNγ-induced phosphorylation of STAT1 at Ser727 (STAT1): inhibited; JAK-mediated phosphorylation of STAT1 Tyr701 (STAT1): did not affect; IC50 [4]: > 30 µM; IC50 [5]: ~0.5 µM; IC50 [6]: ~0.2 µM; kinase profiling hit, PI3KCG (PI3KCG): secondary targets |
| Cn1ncc2cc(-c3cnc(N)c(Cl)c3N3CCC4(CCNC4=O)CC3)ccc21 [CCT251921] | recapitulated the IL-10 potentiating activity of BRD6989 | – | – | – | – | recapitulated the IL-10 potentiating activity of BRD6989 | – | – |
| COc1ccc(N(C(=O)Nc2c(C)cccc2C)c2cc(Nc3ccc(N4CCN(C)CC4)cc3)ncn2)c(OC)c1 [HG-9-91-01, reference compound] | – | elevated Il10 mRNA during the first 2 h | – | – | – | – | – | – |
| CN(C)C/C=C/C(=O)Nc1ccc(C(=O)Nc2cccc(Nc3ncc(Cl)c(-c4c[nH]c5ccccc45)n3)c2)cc1 [THZ-1] | – | – | – | – | – | not enhanced | – | – |
| CN(C)[C@H]1C[C@@]23CC[C@@]4(O2)C(=CC[C@]2(C)C(c5ccc6ccncc6c5)=CC[C@H]24)C=C3[C@@H](O)[C@@H]1O [dCA, Δ^16-cortistatin A] | recapitulated the IL-10 potentiating activity of BRD6989 | – | suppressed induction of STAT1–STAT2 activity | suppressed NF-κB activation | failed to upregulate IL-10 | recapitulated the IL-10 potentiating activity of BRD6989 | remained intact | activating phosphorylation of c-Jun on Ser63 (c-Jun): only moderately delayed; phosphorylation of c-Jun Ser243 (c-Jun): dramatically reduced phosphorylation; c-Jun Ser243 phosphorylation by recombinant cyclin C–CDK8 [8]: concentration-dependent suppression |

From paper PMC5693369 (Nature chemical biology, 2017)
